{"data": "Measured values of several laboratories", "target": "Dual specificity tyrosine-phosphorylation-regulated kinase 1A (DYRK1A, Homo sapiens, UniProt Q13627)"}
{"Compound": "COc1cc(Nc2ncc(F)c(Nc3ccc4c(n3)NC(=O)C(C)(C)O4)n2)cc(OC)c1OC", "assay": "binding, competition with immobilised ligand", "conditions": "10 µM", "measurement": "inhibition", "result": "91%"}
{"Compound": "Cn1cncc1[C@](O)(COc1ccc(C#N)cc1-c1ccc(OC(F)(F)F)cc1)c1ccc(C#N)cc1", "assay": "cell-free assay, competition with immobilised ligand", "conditions": "1 µM", "measurement": "remaining binding", "result": "81%"}
{"Compound": "Nc1ncc(-c2nc(N3CCOCC3)nc(N3CCOCC3)n2)c(C(F)F)n1", "assay": "cell-free assay, competition with immobilised ligand", "conditions": "10 µM", "measurement": "remaining binding", "result": "48%"}
{"Compound": "O=c1[nH]c2ccccc2n1C1CCN(Cc2ccc(-c3[nH]c4cc5ncnc5cc4nc3-c3ccccc3)cc2)CC1", "assay": "cell-free assay", "conditions": "0.5 µM", "measurement": "remaining signal", "result": "101%"}
{"Compound": "Cc1nn(C)cc1-c1nc2c(N3CCN(Cc4ccc(Cl)cc4)CC3)c(Cl)cnc2[nH]1", "assay": "binding, competition with immobilised ligand", "conditions": "1 µM", "measurement": "remaining binding", "result": "82%"}
{"Compound": "Cn1cc(-c2cccc(N3CCc4c(sc5c4CC(C)(C)C5)C3=O)c2CO)cc(Nc2ccncn2)c1=O", "assay": "enzyme activity, inhibitor", "conditions": "1 µM", "measurement": "inhibition", "result": "5%"}
{"Compound": "CC(C)(C)c1cc(C=C(C#N)C#N)cc(Br)c1O", "assay": "enzyme activity, inhibitor", "conditions": "0.5 µM", "measurement": "remaining activity", "result": "95.4%"}
{"Compound": "Cn1cc(-c2cc(F)cc(N3CCn4c(cc5c4CCCC5)C3=O)c2CO)cc(Nc2ccc(N3CCN(C4COC4)CC3)cn2)c1=O", "assay": "enzyme activity, inhibitor", "conditions": "0.1 µM", "measurement": "inhibition", "result": "4%"}
{"Compound": "N#CC1(c2ccccn2)CCN(Cc2cc(C(=O)O)c(=O)n3ccccc23)CC1", "assay": "cell-free assay, competition with immobilised ligand", "conditions": "1 µM", "measurement": "remaining binding", "result": "97%"}
{"Compound": "COc1ncccc1-c1cnn2ccc(N3CCN(C(=O)OC(C)C)CC3)nc12", "assay": "binding, competition with immobilised ligand", "conditions": "1 µM", "measurement": "remaining binding", "result": "95%"}
